Entries after “also recorded” stand apart in the source; their conditions may differ. Read-outs that look alike come from different tables or passages of the source.
Tests used:
[1] = system: L. donovani promastigotes; test: Primary screening against L. donovani promastigotes; type: cell-based; details: Leishmania donovani, 48 h, read-out: % inhibition (48 h)
Summary of the method: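 Promastigotes at 2 × 10^6 cells per mL in RPMI at 26 °C were given test compound at 100 μM, with DMSO (0.2%) as solvent, an amphotericin B reference and a medium-only control. Viability was read by MTT and expressed as % inhibition.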

[2] = system: THP-1 human monocytic cells; test: Cytotoxicity assay; type: cell-based; details: for Log CC50 / CC50: THP-1 human monocytic cells, 72 h, MTT; for CC50: unit printed in Table 5 only
Summary of the method: (§1)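 THP-1 cells in RPMI with 10% FBS were seeded at 1 × 10^6 cells per mL and held 24 h at 37 °C in humidified CO2. Medium was then replaced with test compound or standard at 100, 50, 25, 12.5 and 6.25 μM for 72 h. Viability was read by MTT (0.5 mg mL−1, 4 h, 37 °C), with formazan dissolved in DMSO and absorbance at 570 nm.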

Cytotoxicity assay = type: cell-based, human; details: human, THP-1 human monocytic cells, pH 7.4, Log CC50, THP-1 human monocytic cells, 72 h, MTT
Summary of the method: as §1

papain = target: T1, papain (Carica papaya, UniProt P00784); test: In vitro cysteine protease inhibition assay; type: biochemical
T1 sequence (P00784 134-345): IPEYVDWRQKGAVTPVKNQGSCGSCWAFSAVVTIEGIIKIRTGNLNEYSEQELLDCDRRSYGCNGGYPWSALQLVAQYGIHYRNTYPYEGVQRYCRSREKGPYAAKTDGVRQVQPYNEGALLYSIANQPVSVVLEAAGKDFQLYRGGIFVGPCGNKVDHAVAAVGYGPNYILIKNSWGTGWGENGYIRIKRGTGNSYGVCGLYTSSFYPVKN
Summary of the method: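 Papain was run in activation buffer of sodium acetate (pH 5.5), 8 mM DTT and 4 mM EDTA, with papain […], 10 μM Bz-Arg-AMC and inhibitor at 0–32 μM (dissolved in DMSO). AMC release was followed by fluorescence (excitation 345 nm, emission 440 nm) for 120 min. IC50 came from the straight-line fit of % residual activity versus log[inhibitor].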

[3] = system: L. donovani promastigotes; test: IC50 from dose-dependent anti-promastigote activity; type: cell-based, Leishmania donovani; details: 72 h, read-out: IC50 against L. donovani promastigotes
Summary of the method: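 Log-phase promastigotes (26 °C, M199 with 10% heat-inactivated FBS) were exposed to graded concentrations of test compound, and viability was read by MTT. Percentage viability was calculated as treated/untreated mean × 100. IC50 was extrapolated from the % viability versus concentration plot, from triplicate experiments as mean ± SEM.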

[4] = system: L. donovani promastigotes; test: Cellular morphological alteration of promastigotes; type: cell-based, Leishmania donovani; details: 48 hours, contrast microscope 40× objective
Summary of the method: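 Exponential-phase promastigotes (grown at 26 °C in M199 with 10% heat-inactivated FBS) at 2 × 10^6 cells per mL were incubated without or with test compound or reference drug at 1 μM for 48 h. Cell shape was examined by contrast/light microscopy (40× objective) at 0 and 48 h and scored for programmed-cell-death-type morphology.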

[5] = system: intracellular L. donovani amastigotes; test: Intracellular amastigotes assay in infected macrophages; type: cell-based, Leishmania donovani; details: for Percentage Reductions (%) in intracellular amastigotes: 72 h; for SI (selectivity index): CC50 (THP-1) / IC50 (intracellular amastigotes)
Summary of the method: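 Macrophages (5 × 10^4 per chamber) adhered 2 h at 37 °C in 5% CO2, were washed with serum-free RPMI, then infected overnight with metacyclic L. donovani at 10:1 in complete RPMI 1640. Free promastigotes were washed off after 24 h, and test compound was added in duplicate for 72 h at 37 °C in 5% CO2. Giemsa-stained amastigotes per 100 macrophages were counted and expressed as a percentage of the untreated control mean.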

SARS-CoV-2 3CL protease = details: read-out: IC50 against SARS-CoV-2 3CL protease; cited from earlier work
L. donovani = details: read-out: IC50 against L. donovani; ref Ahmed H. E. Hassan and his team; cited from earlier work
[6] = preliminary cytotoxicity assessments; ref Ahmed H. E. Hassan and his team; cited from earlier work
[7] = serial dilutions starting at 25 μM, MTT

CC/C(=C\c1ccc(OCC(=O)NC(Cc2ccccc2)C(=O)N2CCOCC2)cc1)[N+](=O)[O-] (stereo not drawn) [14a, (E)-N-(1-Morpholino-1-oxo-3-phenylpropan-2-yl)-2-(4-(2-nitrobut-1-en-1-yl)phenoxy)acetamide]
inhibition at 100 µM [1]: 84.8% | cytotoxicity to mammalian macrophages ([2]; even at a concentration of 28 μM): negligible cytotoxicity; also recorded: insignificant cytotoxicity | CC50 at 72 h (Cytotoxicity assay): 28.7 µM | IC50 (papain): 9.63 ± 0.28 µM | IC50 ([3]; Leishmania donovani): 11.9 µM | morphological changes of treated promastigotes [4]: notable morphological alterations | Percentage Reductions (%) in intracellular amastigotes ([5]; 3.125 μM): 37.2% | Percentage Reductions (%) in intracellular amastigotes ([5]; 6.25 μM): 44.1% | Percentage Reductions (%) in intracellular amastigotes ([5]; 12.5 μM): 57.5% | SI (selectivity index) [5]: 3.55

CC/C(=C\c1ccc(OCC(=O)N[C@@H](Cc2ccccc2)C(=O)NCC(=O)OC)cc1)[N+](=O)[O-] [14i, Methyl (E)-(2-(4-(2-nitrobut-1-en-1-yl)phenoxy)acetyl)phenylalanylglycinate]
inhibition at 100 µM [1]: 84.5% | CC50 at 72 h (Cytotoxicity assay): 5.15 µM | IC50 ([3]; Leishmania donovani): 5.3 µM

CC/C(=C\c1ccc(OCC(=O)N[C@@H](Cc2c[nH]c3ccccc23)C(=O)N[C@@H](C)C(=O)OC)cc1)[N+](=O)[O-] [14j, Methyl (E)-(2-(4-(2-nitrobut-1-en-1-yl)phenoxy)acetyl)tryptophylalaninate]
inhibition at 100 µM [1]: 65.5%

CC/C(=C\c1ccc(OCC(=O)N[C@@H](Cc2ccccc2)C(=O)N[C@@H](C)C(=O)OC)cc1)[N+](=O)[O-] [14k, Methyl (E)-(2-(4-(2-nitrobut-1-en-1-yl)phenoxy)acetyl)phenylalanylalaninate]
inhibition at 100 µM [1]: 54.8%

C[C@@H]1[C@H](O)[C@@H](C)/C=C/C=C/C=C/C=C/C=C/C=C/C=C/[C@H](O[C@@H]2O[C@H](C)[C@@H](O)[C@H](N)[C@@H]2O)C[C@@H]2O[C@](O)(C[C@@H](O)C[C@@H](O)[C@H](O)CC[C@@H](O)C[C@@H](O)CC(=O)O[C@H]1C)C[C@H](O)[C@H]2C(=O)O [AmphoB, Amphotericin B, reference compound]
inhibition at 100 µM [1]: 78.5% | IC50 ([3]; Leishmania donovani): 3.07 µM | Percentage Reductions (%) in intracellular amastigotes ([5]; 3.125 μM): 52.3% | Percentage Reductions (%) in intracellular amastigotes ([5]; 6.25 μM): 63.2% | Percentage Reductions (%) in intracellular amastigotes ([5]; 12.5 μM): 85.5% | SI (selectivity index) [5]: 3.48

O=[N+]([O-])C=Cc1ccc([N+](=O)[O-])cc1 [compound 2, 4-nitro-β-nitrostyrene]
IC50 (SARS-CoV-2 3CL protease): 0.73 µM

CCCCCCCC/C=C\CCCCCCCCCCCCOP(=O)([O-])OCC[N+](C)(C)C [erufosine]
IC50 (L. donovani): 9.8 µM | CC50 [6]: 19.4 µM

(E)-1-(2-(Morpholine-4-carbonyl)pyrrolidin-1-yl)-2-(4-(2-nitrobut-1-en-1-yl)phenoxy) ethan-1-one [14b]
Log CC50 [2]: 0.7734 | CC50 [2]: 5.93 µM | IC50 [3, 7]: 16.8 µM

(E)-2-(4-(2-Nitrobut-1-en-1-yl)phenoxy)-1-(2-(thiomorpholine-4-carbonyl)pyrrolidin-1-yl)ethan-1-one [14d]
Log CC50 [2]: 0.5025 | CC50 [2]: 3.18 µM | IC50 [3, 7]: 7.56 µM

(E)-2-(4-(2-Nitrobut-1-en-1-yl)phenoxy)-N-(1-oxo-3-phenyl-1-thiomorpholinopropan-2-yl)acetamide [14c]
Log CC50 [2]: 0.5684 | CC50 [2]: 3.7 µM | IC50 [3, 7]: 7.24 µM

Methyl (E)-(2-(1H-indol-3-yl)-2-(2-(4-(2-nitrobut-1-en-1-yl)phenoxy)acetamido)acetyl)valinate [14h]
Log CC50 [2]: 1.109 | CC50 [2]: 12.9 µM | IC50 [3, 7]: 10 µM

Reference: paper PMC11837772 (RSC Advances, 2025)
